Experimental data taken from ChEMBL document CHEMBL3817745, “Structure-Activity Relationship for the 4(3H)-Quinazolinone Antibacterials” (J Med Chem, 2016).
Converted amounts (≈) assume the structure as drawn. The source made the active and inactive calls. No cut-off for these calls is given here.

Columns and labels:
Staphylococcus aureus [1] = assay: Antibacterial activity against mecA-positive multidrug resistant Staphylococcus aureus NRS119 incubated for 16 to 20 hrs by microdilution method; format: functional
Enterococcus faecalis [2] = assay: Antibacterial activity against vancomycin-resistant Enterococcus faecalis 99 clinical isolate incubated for 16 to 20 hrs by microdilution method; format: functional
Bacillus cereus = assay: Antibacterial activity against Bacillus cereus ATCC 13061 incubated for 16 to 20 hrs by microdilution method; format: functional
Summary of the method: (§1)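 CLSI broth microdilution. 2-fold serial dilutions were made in cation-adjusted Mueller–Hinton broth, with 5% lysed horse blood added for Streptococcus strains, in triplicate. Inoculum 5×10^5 CFU/mL. Plates incubated 36 °C for 16–20 h. MIC taken as the lowest concentration visibly inhibiting growth.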

Klebsiella aerogenes = assay: Antibacterial activity against Enterobacter aerogenes ATCC 35029 incubated for 16 to 20 hrs by microdilution method; format: functional; summary of the method: as §1
Staphylococcus aureus [3] = assay: Antibacterial activity against vancomycin/methicillin-resistant Staphylococcus aureus VRS2 clinical isolate incubated for 16 to 20 hrs by microdilution method; format: functional
Klebsiella pneumoniae = assay: Antibacterial activity against Klebsiella pneumoniae ATCC 700603 incubated for 16 to 20 hrs by microdilution method; format: functional; summary of the method: as §1
Streptococcus pyogenes = assay: Antibacterial activity against Streptococcus pyogenes ATCC 49399 incubated for 16 to 20 hrs by microdilution method; format: functional; summary of the method: as §1
Bacillus licheniformis = assay: Antibacterial activity against Bacillus licheniformis ATCC 12759 incubated for 16 to 20 hrs by microdilution method; format: functional; summary of the method: as §1
Staphylococcus aureus [4] = assay: Antibacterial activity against vancomycin/methicillin-resistant Staphylococcus aureus VRS1 clinical isolate incubated for 16 to 20 hrs by microdilution method; format: functional
Pseudomonas aeruginosa = assay: Antibacterial activity against Pseudomonas aeruginosa […] incubated for 16 to 20 hrs by microdilution method; format: functional; summary of the method: as §1
Staphylococcus aureus [5] = assay: Antibacterial activity against mecA-positive methicillin/oxacillin/tetracycline-resistant Staphylococcus aureus ATCC 27660 incubated for 16 to 20 hrs by microdilution method; format: functional
Escherichia coli = assay: Antibacterial activity against Escherichia coli ATCC 25922 incubated for 16 to 20 hrs by microdilution method; format: functional; summary of the method: as §1
Mus musculus [6] = assay: AUC (0 to last) in ICR mouse peritonitis model infected with methicillin resistant Staphylococcus aureus ATCC 27660 at 5 mg/kg, iv administered as single dose measured up to 8 hrs by UPLC analysis; format: ADME, organism-based; parameters: dose 5 mg/kg, route intravenous, time 0 - last; settings: in vivo
Summary of the method: (§2)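 Fast PK: female ICR mice (n = 2 per time point) given single tail-vein iv injection at 5, 10 or 20 mg/kg in 25% DMSO/65% propylene glycol/10% water (2.5, 5 or 10 mg/mL); terminal cardiac blood at 5 min, 40 min, 2, 4, 8 h; plasma analysed by UPLC with internal standard calibration.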

HepG2 = assay: Cytotoxicity against human HepG2 cells incubated for 16 hrs by XTT assay; format: cell-based; settings: HepG2, 16 h
Summary of the method: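 HepG2 cells were tested with an XTT viability read-out, in triplicate. IC50 was obtained by nonlinear regression.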

Staphylococcus aureus [7] = assay: Antibacterial activity against mecA-positive multidrug resistant Staphylococcus aureus NRS120 incubated for 16 to 20 hrs by microdilution method; format: functional
[8] = Hemolytic activity against human RBC at 64 ug/ml relative to control; format: ADME, cell-based, Erythrocyte; settings: erythrocyte
Summary of the method: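 Hemolysis was measured at a fixed 64 μg/mL on a 10% red-cell suspension from heparinized human blood. Triton-X served as the positive control, and results are given as percent hemolysis.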

Staphylococcus aureus [9] = assay: Antibacterial activity against mecA-positive multidrug resistant Staphylococcus aureus COL NRS100 incubated for 16 to 20 hrs by microdilution method; format: functional
Enterococcus faecalis [10] = assay: Antibacterial activity against methicillin-susceptible Enterococcus faecalis ATCC 29212 incubated for 16 to 20 hrs by microdilution method; format: functional; summary of the method: as §1
Staphylococcus aureus [11] = assay: Antibacterial activity against methicillin-susceptible Staphylococcus aureus ATCC 29213 incubated for 16 to 20 hrs by microdilution method; format: functional
Acinetobacter baumannii = assay: Antibacterial activity against Acinetobacter baumannii ATCC 17961 incubated for 16 to 20 hrs by microdilution method; format: functional; summary of the method: as §1
Streptococcus oralis = assay: Antibacterial activity against Streptococcus oralis ATCC 9811 incubated for 16 to 20 hrs by microdilution method; format: functional; summary of the method: as §1
[12] = test system: Staphylococcus haemolyticus; assay: Antibacterial activity against Staphylococcus haemolyticus ATCC 29970 incubated for 16 to 20 hrs by microdilution method; format: functional
[13] = test system: Staphylococcus epidermidis; assay: Antibacterial activity against Staphylococcus epidermidis ATCC 35547 incubated for 16 to 20 hrs by microdilution method; format: functional; summary of the method: as §1
Enterococcus faecium = assay: Antibacterial activity against Enterococcus faecium NCTC 7171 incubated for 16 to 20 hrs by microdilution method; format: functional; summary of the method: as §1
[14] = Ratio of hemolytic concentration for human RBC to MIC for methicillin-susceptible Staphylococcus aureus ATCC 29213
[15] = Ratio of IC50 for human HepG2 cells to MIC for methicillin-susceptible Staphylococcus aureus ATCC 29213
Summary of the method: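 HepG2 XTT cytotoxicity in triplicate, IC50 by nonlinear regression, divided by broth-microdilution MIC for ATCC 29213.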

Mus musculus [16] = assay: AUC (0 to last) in ICR mouse peritonitis model infected with methicillin resistant Staphylococcus aureus ATCC 27660 at 20 mg/kg, iv administered as single dose measured up to 8 hrs by UPLC analysis; format: ADME, organism-based; parameters: dose 20 mg/kg, time 0 - last, route intravenous; settings: in vivo; summary of the method: as §2
Staphylococcus aureus [17] = assay: Antibacterial activity against Staphylococcus aureus COL expressing pbp3 antisense plasmid assessed as increase in zone of inhibition after 18 to 20 hrs in presence of xylose; format: functional, organism-based
Summary of the method: (§3)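 MRSA COL strains carrying pbpA, pbp2, mecA or pbp3 under antisense control were grown overnight on agar with 34 μg/mL chloramphenicol. Molten chloramphenicol agar with 0 or 50 mM xylose was seeded at 1×10^7 CFU/mL and set. Compound (10 μL) was spotted on the agar, and plates were incubated 36 °C for 18–20 h. Susceptibility with and without xylose induction was compared.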

Staphylococcus aureus [18] = assay: Antibacterial activity against Staphylococcus aureus COL expressing pbp2a antisense plasmid assessed as increase in zone of inhibition after 18 to 20 hrs in presence of xylose; format: functional, organism-based; summary of the method: as §3
Staphylococcus aureus [19] = assay: Antibacterial activity against Staphylococcus aureus COL expressing pbpA antisense plasmid assessed as increase in zone of inhibition after 18 to 20 hrs in presence of xylose; format: functional, organism-based; summary of the method: as §3
Staphylococcus aureus [20] = assay: Antibacterial activity against Staphylococcus aureus COL expressing pbp2 antisense plasmid assessed as increase in zone of inhibition after 18 to 20 hrs in presence of xylose; format: functional, organism-based; summary of the method: as §3
Staphylococcus aureus [21] = assay: Antibacterial activity against methicillin-resistant Staphylococcus aureus NRS70 in ICR mouse neutropenic thigh infection model assessed as reduction in bacterial load at 20 mg/kg, sc tid administered every 8 hrs starting from 1 hr post infection and measured 7 hrs post last dose; format: functional, organism-based
Summary of the method: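 Female ICR mice (n = 8 per group) made neutropenic with ip cyclophosphamide 200 mg/kg at 4 days and 1 day pre-infection; 100 μL NRS70 (~1×10^6 CFU/mL in brain–heart infusion) injected im into right thigh; sc doses at 1, 9, 17 h; thighs harvested at 24 h, homogenized, plated in triplicate on LB agar; log10 CFU/g.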

| Compound | MIC (Enterococcus faecalis [2]) [µg/mL] | MIC (Bacillus cereus) [µg/mL] | MIC (Klebsiella aerogenes) [µg/mL] | MIC (Staphylococcus aureus [3]) [µg/mL] | MIC (Klebsiella pneumoniae) [µg/mL] | MIC (Streptococcus pyogenes) [µg/mL] | MIC (Bacillus licheniformis) [µg/mL] | MIC (Staphylococcus aureus [4]) [µg/mL] | MIC (Pseudomonas aeruginosa) [µg/mL] | MIC (Staphylococcus aureus [5]) [µg/mL] | MIC (Escherichia coli) [µg/mL] | AUClast (Mus musculus [6]) [µg·min/mL] | IC50 (HepG2) [µg/mL] | Activity [8] [%] | MIC (Staphylococcus aureus [9]) [µg/mL] | MIC (Enterococcus faecalis [10]) [µg/mL] | MIC (Staphylococcus aureus [11]) [µg/mL] | MIC (Acinetobacter baumannii) [µg/mL] | MIC (Streptococcus oralis) [µg/mL] | MIC (Enterococcus faecium) [µg/mL] | other results |
| --- | --- | --- | --- | --- | --- | --- | --- | --- | --- | --- | --- | --- | --- | --- | --- | --- | --- | --- | --- | --- | --- |
| CS(=O)(=O)Nc1cccc(-n2c(/C=C/c3ccc(C#N)cc3)nc3ccccc3c2=O)c1 | 128 (≈ 289 µM) | > 128 | ≥ 16 | 0.125 (≈ 0.282 µM) | ≥ 16 | > 128 | > 128 | 0.5 (≈ 1.13 µM) | ≥ 16 | 0.25 (≈ 0.565 µM) | ≥ 16 | 31 | 33.4 (≈ 75.5 µM) | < 1 | 0.5 (≈ 1.13 µM) | > 128 | 0.004 (≈ 0.00904 µM) | ≥ 16 | > 128 | > 128 | MIC (Staphylococcus aureus [1]): 0.5 µg/mL (≈ 1.13 µM); MIC (Staphylococcus aureus [7]): 0.25 µg/mL (≈ 0.565 µM); MIC [12]: 0.125 µg/mL (≈ 0.282 µM); MIC [13]: 0.125 µg/mL (≈ 0.282 µM) |
| N#Cc1ccc(/C=C/c2nc3ccccc3c(=O)n2-c2cccc(O)c2)cc1 | 64 (≈ 175 µM) | > 128 | ≥ 16 | 0.06 (≈ 0.164 µM) | ≥ 16 | > 128 | > 128 | 0.5 (≈ 1.37 µM) | ≥ 16 | 0.5 (≈ 1.37 µM) | ≥ 16 | 26.8 | 53.6 (≈ 147 µM) | < 1 | 0.25 (≈ 0.684 µM) | 128 (≈ 350 µM) | 0.03 (≈ 0.0821 µM) | ≥ 16 | > 128 | > 128 | MIC (Staphylococcus aureus [1]): 0.125 µg/mL (≈ 0.342 µM); MIC (Staphylococcus aureus [7]): 0.125 µg/mL (≈ 0.342 µM); MIC [12]: 0.125 µg/mL (≈ 0.342 µM); MIC [13]: 0.125 µg/mL (≈ 0.342 µM) |
| O=c1c2ccccc2nc(/C=C/c2ccc(F)cc2)n1-c1cccc(O)c1 | – | – | ≥ 16 | – | ≥ 16 | – | – | – | ≥ 16 | – | ≥ 16 | 466 | 16.4 (≈ 45.8 µM) | < 1 | – | – | 0.25 (≈ 0.698 µM) | ≥ 16 | – | ≥ 8 | Ratio [14]: > 120; Ratio [15]: >30 |
| CC(=O)Nc1cccc(-n2c(/C=C/c3ccc(C#N)cc3)nc3ccccc3c2=O)c1 | 64 (≈ 157 µM) | > 128 | ≥ 16 | 0.125 (≈ 0.308 µM) | ≥ 16 | > 128 | > 128 | 4 (≈ 9.84 µM) | ≥ 16 | 1 (≈ 2.46 µM) | ≥ 16 | 38 | 51 (≈ 125 µM) | < 1 | 1 (≈ 2.46 µM) | 128 (≈ 315 µM) | 0.25 (≈ 0.615 µM) | ≥ 16 | > 128 | > 128 | MIC [13]: 0.06 µg/mL (≈ 0.148 µM) |
| O=C(O)c1cccc(-n2c(/C=C/c3ccc(F)cc3)nc3ccccc3c2=O)c1 | > 128 | > 128 | ≥ 16 | 1 (≈ 2.59 µM) | ≥ 16 | 128 (≈ 331 µM) | > 128 | 8 (≈ 20.7 µM) | ≥ 16 | 2 (≈ 5.18 µM) | ≥ 16 | – | 95.5 (≈ 247 µM) | < 1 | 8 (≈ 20.7 µM) | > 128 | 1 (≈ 2.59 µM) | ≥ 16 | 128 (≈ 331 µM) | > 128 | AUClast (Mus musculus [16]): 2560 µg·min/mL; MIC (Staphylococcus aureus [7]): 8 µg/mL (≈ 20.7 µM); MIC [12]: 0.25 µg/mL (≈ 0.647 µM); MIC [13]: 0.125 µg/mL (≈ 0.324 µM) |
| C#Cc1ccc(/C=C/c2nc3ccccc3c(=O)n2-c2cccc(C(=O)O)c2)cc1 | – | – | – | – | – | – | – | – | – | – | – | – | – | – | – | – | – | – | – | – | Activity (Staphylococcus aureus [17]): inactive; Activity (Staphylococcus aureus [18]): Active; Activity (Staphylococcus aureus [19]): Active; Activity (Staphylococcus aureus [20]): inactive; Activity (Staphylococcus aureus [21]): Active |
| CCO/N=C(\C(=O)N[C@@H]1C(=O)N2C(C(=O)[O-])=C(Sc3nc(-c4cc[n+](C)cc4)cs3)CS[C@H]12)c1nsc(NP(=O)(O)O)n1 | – | – | – | – | – | – | – | – | – | – | – | – | – | – | – | – | – | – | – | – | Activity (Staphylococcus aureus [17]): Active; Activity (Staphylococcus aureus [18]): Active; Activity (Staphylococcus aureus [19]): Active; Activity (Staphylococcus aureus [20]): Active |
